Holding throughout (type): functional, organism-based
The test system of test [1] is Mycolicibacterium smegmatis. Nature of the test: Concentration for complete inhibition of growth against clofazimine resistant Mycobacterium smegmatis 607 strain in vitro; Precipitation. The procedure, abridged: (§1)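 Strain: 20× step-up clofazimine-resistant mutant of M. smegmatis ATCC607. 10^5 viable cells inoculated into modified Kirchner's medium with 0.5% Tween 80. Drugs were added in DMSO (2% final in all tubes). Roller tubes were incubated at 37 °C for 72 h. Growth was read as optical transmission in a spectrophotometer.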

Test [2] concerns Mycolicibacterium smegmatis. Nature of the test: Concentration for 100% inhibition of growth of dapsone sensitive Mycobacterium smegmatis 607 strain in vitro. The method, boiled down:
(§2)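 M. smegmatis ATCC607-derived strains (one of three used, including a dapsone-sensitive one) were grown in modified Kirchner's medium with 0.5% Tween 80, inoculated with 10^5 viable cells. Drugs were added in DMSO (2% final). Roller tubes were incubated at 37 °C for 72 h. Growth was read as spectrophotometric transmission.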

Test [3] concerns Mycolicibacterium smegmatis. Description: Concentration for complete inhibition of growth against rifampicin resistant Mycobacterium smegmatis 607 strain in vitro; Precipitation. The procedure, abridged:
as §2

Test [4] has as its system Mycolicibacterium smegmatis. Description: 100% inhibition of growth of clofazimine resistant Mycobacterium smegmatis 607 strain in vitro. The method, boiled down: as §1
Test [5] relates to Mycolicibacterium smegmatis. Nature of the test: 100% inhibition of growth of rifampicin resistant Mycobacterium smegmatis 607 strain in vitro. The procedure, abridged:
as §2

`CCOc1ccc(Nc2cc3nc4ccccc4n(-c4ccc(OCC)cc4)c-3cc2=N)cc1`: the results for the Concentration in test [1], in test [2] and in test [3] were 100 µg/mL, 6 µg/mL and 50 µg/mL, respectively.

On to `CC(C/N=c1\cc2n(-c3ccccc3)c3ccccc3nc-2cc1Nc1ccccc1)N(C)C` (configuration not stated), for which the Concentration worked out at 4 µg/mL in test [4], 0.8 µg/mL in test [2] and 1 µg/mL in test [5].

Consider `CCN1CCCC(/N=c2\cc3n(-c4ccc(Cl)cc4)c4ccccc4nc-3cc2Nc2ccc(Cl)cc2)C1` (configuration not stated), for which the results for the Concentration in test [4], in test [2] and in test [5] were 8 µg/mL, 0.5 µg/mL and 0.5 µg/mL, respectively.

Take `Clc1ccc(Nc2cc3nc4ccccc4n(-c4ccc(Cl)cc4)c-3c/c2=N\CCCN2CCOCC2)cc1`: the Concentration in test [4] is 12 µg/mL; in test [2], 0.5 µg/mL; in test [5] it was 0.4 µg/mL.

In the case of `O=C1CCCN1CC/N=c1\cc2n(-c3ccc(Cl)cc3)c3ccccc3nc-2cc1Nc1ccc(Cl)cc1`, the Concentration in test [4] came out at 20 µg/mL; in test [2], 1 µg/mL; in test [5], 1.6 µg/mL.

For `c1ccc(Nc2cc3nc4ccccc4n(-c4ccccc4)c-3c/c2=N\CC2CCCCC2)cc1`, the figures for the Concentration in test [4], in test [2] and in test [5] were 100 µg/mL, 2 µg/mL and 2 µg/mL, respectively.

`CC(C)C/N=c1\cc2n(-c3ccccc3)c3ccccc3nc-2cc1Nc1ccccc1`: the Concentration came to 20 µg/mL in test [4], 2 µg/mL in test [2] and 3 µg/mL in test [5].

Take `CN1CCN(CCC/N=c2\cc3n(-c4ccc(Cl)cc4)c4ccccc4nc-3cc2Nc2ccc(Cl)cc2)CC1`: the figures for the Concentration in test [4], in test [2] and in test [5] were 1 µg/mL, 0.3 µg/mL and 0.3 µg/mL, respectively.

Take `CCN(CC)CCCC(C)/N=c1\cc2n(-c3ccc(Cl)cc3)c3ccccc3nc-2cc1Nc1ccc(Cl)cc1` (configuration not stated): the figures for the Concentration in test [4], in test [2] and in test [5] were 2 µg/mL, 0.2 µg/mL and 0.2 µg/mL, respectively.

Take `CC(C)C(C)/N=c1\cc2n(-c3ccc(Cl)cc3)c3ccccc3nc-2cc1Nc1ccc(Cl)cc1` (configuration not stated): the Concentration in test [4] was 30 µg/mL; in test [2] it was 3 µg/mL; in test [5] it was 4 µg/mL.

Regarding `Clc1ccc(Nc2cc3nc4ccccc4n(-c4ccc(Cl)cc4)c-3c/c2=N\CCCN2CCCCC2)cc1`, the Concentration in test [4] is 2 µg/mL; in test [2] it was 0.2 µg/mL; in test [5], 0.3 µg/mL.

As to `CCN1CCCC1C/N=c1\cc2n(-c3ccc(Cl)cc3)c3ccccc3nc-2cc1Nc1ccc(Cl)cc1` (configuration not stated), the Concentration in test [4] came to 10 µg/mL; in test [2] it was 1 µg/mL; in test [5], 1 µg/mL.

For the compound `CC(C)CC/N=c1\cc2n(-c3ccccc3)c3ccccc3nc-2cc1Nc1ccccc1`, the Concentration in test [4] is 20 µg/mL; in test [2], 2 µg/mL; in test [5], 2 µg/mL.

With `CCN(CC)CCCC(C)/N=c1\cc2n(-c3ccccc3)c3ccccc3nc-2cc1Nc1ccccc1` (configuration not stated), the values for the Concentration in test [4], in test [2] and in test [5] were 2 µg/mL, 0.3 µg/mL and 0.4 µg/mL, respectively.

On to `COC(C/N=c1\cc2n(-c3ccccc3)c3ccccc3nc-2cc1Nc1ccccc1)OC`, for which the Concentration was found to be 100 µg/mL in test [4], 4 µg/mL in test [2] and 4 µg/mL in test [5].

With `c1ccc(Nc2cc3nc4ccccc4n(-c4ccccc4)c-3c/c2=N\CCCN2CCOCC2)cc1`, the Concentration in test [4] stood at 6 µg/mL; in test [2], 1 µg/mL; in test [5] it was 0.8 µg/mL.

As for `CCN1CCCC(/N=c2\cc3n(-c4ccccc4)c4ccccc4nc-3cc2Nc2ccccc2)C1` (configuration not stated), the results for the Concentration in test [4], in test [2] and in test [5] were 6 µg/mL, 0.4 µg/mL and 0.6 µg/mL, respectively.

Take `CC1CCCCN1CCC/N=c1\cc2n(-c3ccc(Cl)cc3)c3ccccc3nc-2cc1Nc1ccc(Cl)cc1` (configuration not stated): the figures for the Concentration in test [4], in test [2] and in test [5] were 2 µg/mL, 0.2 µg/mL and 0.2 µg/mL, respectively.

With `Clc1ccc(Nc2cc3nc4ccccc4n(-c4ccc(Cl)cc4)c-3c/c2=N\CC2CCNCC2)cc1`, the values for the Concentration in test [4], in test [2] and in test [5] were 0.6 µg/mL, 0.2 µg/mL and 0.2 µg/mL, respectively.

For `OCCNCC/N=c1\cc2n(-c3ccccc3)c3ccc(Cl)cc3nc-2cc1Nc1ccccc1`, the results for the Concentration in test [4], in test [2] and in test [5] were 20 µg/mL, 5 µg/mL and 10 µg/mL, respectively.

Consider `CCC(CO)/N=c1\cc2n(-c3ccccc3)c3ccccc3nc-2cc1Nc1ccccc1` (configuration not stated), for which the results for the Concentration in test [4], in test [2] and in test [5] were 100 µg/mL, 2 µg/mL and 30 µg/mL, respectively.

In the case of `CCC/N=c1\cc2n(-c3ccc(Cl)cc3)c3ccccc3nc-2cc1Nc1ccc(Cl)cc1`, the Concentration came to 100 µg/mL in test [4], 3 µg/mL in test [2] and 3 µg/mL in test [5].

As for `CCOc1ccc(Nc2cc3nc4ccccc4n(-c4ccc(OCC)cc4)c-3c/c2=N\CC(C)C)cc1`, the Concentration in test [4] was 100 µg/mL; in test [2], 4 µg/mL; in test [5], 4 µg/mL.

Take `c1ccc(Nc2cc3nc4ccccc4n(-c4ccccc4)c-3c/c2=N\C2CCCC2)cc1`: the Concentration in test [4] was 100 µg/mL; in test [2] it was 3 µg/mL; in test [5], 3 µg/mL.

For the origin of these results see ChEMBL document CHEMBL1124233, “Clofazimine analogues active against a clofazimine-resistant organism” (J Med Chem, 1988).
